Test results: ChEMBL document CHEMBL4411278, “Discovery of potent and selective inhibitors of the Escherichia coli M1-aminopeptidase via multicomponent solid-phase synthesis of tetrazole-peptidomimetics” (Eur J Med Chem, 2019)
Calls of active or inactive are those of the source. The rule behind the calls is not given here.

How the values were obtained:
Escherichia coli [1] = assay: Reversible inhibition of recombinant Escherichia coli M1 aminopeptidase using Leu-pNA as substrate preincubated for 15 mins followed by substrate addition
How it was run: (§1)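 Recombinant ePepN (partially purified by ion exchange) or porcine kidney cortex microsomal APN was pre-incubated 15 min at 25°C with inhibitor in DMSO (final ≤2% v/v), then 75 μM Leu-pNA (~1 KMapp) was added. Buffer was 50 mM Tris-HCl pH 8.0. A405 was read every 15 s for 3 min. Doses were double serial dilutions over 0.781–100 μM, and IC50 came from a logistic fit of residual activity (vi/v0); at least triplicate.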

Escherichia coli [2] = assay: (§2) Inhibition of recombinant Escherichia coli M1 aminopeptidase using Leu-pNA as substrate preincubated for 15 mins followed by substrate addition; how it was run: as §1
[3] = as §2; how it was run: as §1
[4] = Cytotoxicity against mouse P3X63Ag assessed as reduction in cell viability after 3 hrs by MTT assay
How it was run: (§3)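 P3X63Ag murine myeloma cells were grown in DMEM-F12 with 10% FCS at 37°C, 5% CO2. For the assay they were plated in serum-free DMEM-F12 and exposed to compounds for 3, 6 or 20 h. After a PBS wash, cells got MTT for 3 h and crystals were dissolved in DMSO. Absorbance was read at 450 nm (620 nm reference), and viability calculated as 100×At/Ac versus untreated cells.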

Erythrocyte [5] = assay: Haemolytic activity in human erythrocytes assessed as induction of hemolysis after 3 hrs; assay type: cell-based
How it was run: (§4)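 Fresh human red blood cells were washed and resuspended in 145 mM NaCl, 10 mM Tris-HCl pH 7.4, adjusted so full lysis with Na2CO3 gives A540 ≈0.7. Cells were incubated with compounds for 3, 6 or 20 h, with untreated and 1% DMSO controls. Supernatant haemoglobin was measured after centrifugation.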

[6] = Haemolytic activity in human erythrocytes assessed as induction of hemolysis at 100 uM after 20 hrs relative to control; assay type: cell-based, Erythrocyte; conditions: read-out: Activity; how it was run: as §4
Erythrocyte [7] = assay: Haemolytic activity in human erythrocytes assessed as induction of hemolysis after 6 hrs; assay type: cell-based; how it was run: as §4
[8] = Cytotoxicity against mouse P3X63Ag assessed as reduction in cell viability at 50 uM after 3 hrs by MTT assay relative to control; how it was run: as §3
[9] = Cytotoxicity against mouse P3X63Ag assessed as reduction in cell viability at 50 uM after 6 hrs by MTT assay relative to control; how it was run: as §3
[10] = Cytotoxicity against mouse P3X63Ag assessed as reduction in cell viability after 6 hrs by MTT assay; how it was run: as §3
[11] = Cytotoxicity against mouse P3X63Ag assessed as reduction in cell viability at 50 uM after 20 hrs by MTT assay relative to control; how it was run: as §3
[12] = Selectivity index, ratio of IC50 for M1 aminopeptidase in porcine kidney cortex microsomes to IC50 for recombinant Escherichia coli M1 aminopeptidase
[13] = Cytotoxicity against mouse P3X63Ag assessed as reduction in cell viability after 20 hrs by MTT assay; how it was run: as §3
[14] = Inhibition of M1 aminopeptidase in porcine kidney cortex microsomes using Leu-pNA as substrate preincubated for 15 mins followed by substrate addition; parameters: species or system Sus scrofa
Escherichia coli [15] = assay: Growth inhibition of Escherichia coli BL21 up to 100 uM after 3 to 20 hrs by spectrophotometric analysis; assay type: functional, organism-based
How it was run: (§5)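 E. coli BL21 was inoculated at 1% from an overnight culture into LB. Compounds were added at eight concentrations (0.781–100 μM) from DMSO serial dilutions, with DMSO and 200 μg/mL ampicillin controls; four replicates. Plates were held at 37°C and raised to 42°C at 6 h. A595 was read at 0, 3, 6 and 20 h and normalized to the DMSO control (100% growth).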

Erythrocyte [16] = assay: Haemolytic activity in human erythrocytes assessed as induction of hemolysis after 20 hrs; assay type: cell-based; how it was run: as §4
Escherichia coli [17] = assay: Noncompetitive inhibition of recombinant Escherichia coli M1 aminopeptidase assessed as Vmax for substrate at 3.125 uM using Leu-pNA as substrate preincubated for 15 mins followed by substrate addition by Lineweaver-Burk double reciprocal plot analysis (reference value: 125 10^-3OD/min)
Escherichia coli [18] = assay: Noncompetitive inhibition of recombinant Escherichia coli M1 aminopeptidase assessed as Vmax for substrate at 6.25 uM using Leu-pNA as substrate preincubated for 15 mins followed by substrate addition by Lineweaver-Burk double reciprocal plot analysis (reference value: 125 10^-3OD/min)
Escherichia coli [19] = assay: Noncompetitive inhibition of recombinant Escherichia coli M1 aminopeptidase assessed as Vmax for substrate at 1.56 uM using Leu-pNA as substrate preincubated for 15 mins followed by substrate addition by Lineweaver-Burk double reciprocal plot analysis (reference value: 125 10^-3OD/min)
Escherichia coli [20] = assay: Noncompetitive inhibition of recombinant Escherichia coli M1 aminopeptidase assessed as Km for substrate at 6.25 uM using Leu-pNA as substrate preincubated for 15 mins followed by substrate addition by Lineweaver-Burk double reciprocal plot analysis (reference value: 120 umol/L)
Escherichia coli [21] = assay: Reversible inhibition of recombinant Escherichia coli M1 aminopeptidase using Leu-pNA as substrate preincubated for 45 mins followed by substrate addition; conditions: in the assay text read “15 mins” for “45 mins”
How it was run: (§6)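 The time to reach inhibition equilibrium was tested by pre-incubating recombinant ePepN with inhibitor for 5, 10, 15, 30 or 45 min at 25°C. Residual activity was then measured on 75 μM Leu-pNA in 50 mM Tris-HCl pH 8.0, reading A405 continuously against a DMSO control.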

Escherichia coli [22] = assay: Noncompetitive inhibition of recombinant Escherichia coli M1 aminopeptidase assessed as Km for substrate at 3.125 uM using Leu-pNA as substrate preincubated for 15 mins followed by substrate addition by Lineweaver-Burk double reciprocal plot analysis (reference value: 120 umol/L)
Escherichia coli [23] = assay: Noncompetitive inhibition of recombinant Escherichia coli M1 aminopeptidase assessed as Km for substrate at 1.56 uM using Leu-pNA as substrate preincubated for 15 mins followed by substrate addition by Lineweaver-Burk double reciprocal plot analysis (reference value: 120 umol/L)
Escherichia coli [24] = assay: (§7) Inhibition of recombinant Escherichia coli M1 aminopeptidase using Leu-pNA as substrate preincubated for 45 mins followed by substrate addition; how it was run: as §6
[25] = as §7; conditions: in the assay text read “15 mins” for “45 mins”; how it was run: as §6
Escherichia coli [26] = assay: Growth inhibition of Escherichia coli BL21 after 3 to 6 hrs by spectrophotometric analysis; assay type: functional, organism-based; how it was run: as §5
Escherichia coli [27] = assay: Growth inhibition of Escherichia coli BL21 after 20 hrs by spectrophotometric analysis; assay type: functional, organism-based; conditions: BL21, BL21, 20 h; how it was run: as §5

inhibition (Escherichia coli [1])	inhibition (Escherichia coli [2])	IC50 [3] [µM]	Structure (SMILES)	also measured
Active	Dose-dependent effect	90	COc1ccc(C(N[C@H](C(=O)O)C(C)C)c2nnnn2C2CCCCC2)cc1 (some centres not stated)	
Active	Dose-dependent effect	48	O=C(O)[C@H](Cc1c[nH]c2ccccc12)NC(c1ncc[nH]1)c1nnnn1C1CCCCC1 (some centres not stated)	
Active	Dose-dependent effect	2.2	O=C(O)[C@H](Cc1c[nH]c2ccccc12)NC(c1ccco1)c1nnnn1C1CCCCC1 (some centres not stated)	IC50 [4]: > 100 µM; HC20 (Erythrocyte [5]): 80 µM; hemolysis at 20 h, 100 µM [6]: 40%; HC20 (Erythrocyte [7]): 70 µM; Activity [8]: <= 60%; Activity [9]: <= 50%; IC50 [10]: > 100 µM; Activity [11]: <= 50%; Ratio IC50 [12]: 909; IC50 [13]: 100 µM; IC50 [14]: 2000 µM; growth inhibition (GI) (Escherichia coli [15]): inactive; HC20 (Erythrocyte [16]): 55 µM
			O=C(O)[C@H](Cc1c[nH]c2ccccc12)NC(c1ccco1)c1nnnn1Cc1ccccc1 (some centres not stated)	Vmax (Escherichia coli [17]): 34.5 mOD/min; IC50 [4]: > 100 µM; HC20 (Erythrocyte [5]): > 100 µM; hemolysis at 20 h, 100 µM [6]: 15%; HC20 (Erythrocyte [7]): > 100 µM; Vmax (Escherichia coli [18]): 23.3 mOD/min; Vmax (Escherichia coli [19]): 45.5 mOD/min; IC50 [10]: > 100 µM; Km (Escherichia coli [20]): 61.4 µM; Ratio IC50 [12]: 23500; IC50 [13]: > 100 µM; IC50 [14]: 6100 µM; inhibition (Escherichia coli [21]): Active; Km (Escherichia coli [22]): 69.3 µM; growth inhibition (GI) (Escherichia coli [15]): inactive; Km (Escherichia coli [23]): 71.3 µM; HC20 (Erythrocyte [16]): > 100 µM; inhibition (Escherichia coli [24]): Dose-dependent effect; IC50 [25]: 0.26 µM
Active	Dose-dependent effect	160	COc1ccc(C(N[C@H](C(=O)O)C(C)C)c2nnnn2CCCc2ccccc2)cc1 (some centres not stated)	
Active	Dose-dependent effect	27	CC(C)[C@H](NC(c1cccnc1)c1nnnn1C1CCCCC1)C(=O)O (some centres not stated)	
Active	Dose-dependent effect	22	O=C(O)[C@H](Cc1c[nH]c2ccccc12)NC(c1cccnc1)c1nnnn1C1CCCCC1 (some centres not stated)	
Active	Dose-dependent effect	127	CC(C)[C@H](NC(c1ncc[nH]1)c1nnnn1C1CCCCC1)C(=O)O (some centres not stated)	
Active	Dose-dependent effect	71	CC(C)[C@H](NC(c1ncc[nH]1)c1nnnn1Cc1ccccc1)C(=O)O (some centres not stated)	
Active	Dose-dependent effect	630	COc1ccc(C(N[C@@H](Cc2c[nH]c3ccccc23)C(=O)O)c2nnnn2C2CCCCC2)cc1 (some centres not stated)	
Active	Dose-dependent effect	170	CC(C)[C@H](NCc1nnnn1CCCc1ccccc1)C(=O)O	
Active	Dose-dependent effect	41	O=C(O)[C@H](Cc1ccccc1)NC(c1ccco1)c1nnnn1C1CCCCC1 (some centres not stated)	
Active	Dose-dependent effect	47	CC(C)[C@H](NCc1nnnn1Cc1ccccc1)C(=O)O	
Active	Dose-dependent effect	110	O=C(O)[C@H](Cc1c[nH]c2ccccc12)NCc1nnnn1C1CCCCC1	
		> 1000	COc1ccc(C(N[C@H](C(=O)O)C(C)C)c2nnnn2Cc2ccccc2)cc1 (some centres not stated)	growth inhibition (GI) (Escherichia coli [15]): inactive
Active	Dose-dependent effect	470	CC(C)[C@H](NC(c1ncc[nH]1)c1nnnn1CCCc1ccccc1)C(=O)O (some centres not stated)	
		7	CC(C)C[C@H](NC(=O)[C@@H](O)[C@H](N)Cc1ccccc1)C(=O)O [UBENIMEX]	growth inhibition (GI) (Escherichia coli [15]): inactive
Active	Dose-dependent effect	25	O=C(O)[C@H](Cc1c[nH]c2ccccc12)NC(c1ncc[nH]1)c1nnnn1Cc1ccccc1 (some centres not stated)	
Active	Dose-dependent effect	7.2	COc1ccc(C(N[C@@H](Cc2c[nH]c3ccccc23)C(=O)O)c2nnnn2Cc2ccccc2)cc1 (some centres not stated)	
Active	Dose-dependent effect	44	O=C(O)[C@H](Cc1ccc(OCc2ccccc2)cc1)NCc1nnnn1C1CCCCC1	
Active	Dose-dependent effect	17	O=C(O)[C@H](Cc1ccccc1)NC(c1ccco1)c1nnnn1Cc1ccccc1 (some centres not stated)	
Active	Dose-dependent effect	1.4	COc1ccc(C(N[C@@H](Cc2ccc(OCc3ccccc3)cc2)C(=O)O)c2nnnn2C2CCCCC2)cc1 (some centres not stated)	IC50 [4]: > 100 µM; HC20 (Erythrocyte [5]): > 100 µM; hemolysis at 20 h, 100 µM [6]: 40%; HC20 (Erythrocyte [7]): 70 µM; Activity [8]: <= 60%; Activity [9]: <= 50%; IC50 (Escherichia coli [26]): < 50 µM; IC50 [10]: 100 µM; Activity [11]: <= 50%; Ratio IC50 [12]: 1130; IC50 [13]: 100 µM; IC50 [14]: 1580 µM; IC50 (Escherichia coli [27]): < 100 µM; HC20 (Erythrocyte [16]): 65 µM
